{"source": "ChEMBL document CHEMBL1123566", "about": "“Synthesis and cardiac electrophysiological activity of 2- and 3-[(substituted phenyl)alkyl]quinuclidines. Structure-activity relationships” (1987)", "key": {"Canis familiaris [1]": {"system": "Canis familiaris", "assay": "Conduction time was determined by intraduodenal administration of two dosages of 10 mg/kg (high dose) of compound in anesthetized dogs. Value was reported for experiment 1", "type": "functional, Canis lupus familiaris", "how_it_was_run": "(§1)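 Anesthetized dogs; compound given intraduodenally, generally as two doses, the second a cumulative (high) dose. LV functional refractory period and conduction time measured 15, 30 and 45 min after dosing; heart rate and blood pressure measured during nonpacing intervals. Values are % change from control, given per individual animal. Active if FRP or CT prolonged by ≥12%.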"}, "Canis familiaris [2]": {"species": "Canis familiaris", "assay": "In vitro electrophysiological evaluation in canine cardiac ventricular muscle reported as % change for conduction time(CT) at 0.1-30 uM concentration range; Minimal (<IO%increase or a decrease in CT)", "type": "functional, Canis lupus familiaris, Muscle tissue"}, "Canis familiaris [3]": {"system": "Canis familiaris", "assay": "Conduction time was determined by intraduodenal administration of two dosages of 3 mg/kg (low dose) of compound in anesthetized dogs. Value was reported for experiment 1", "type": "functional, Canis lupus familiaris", "how_it_was_run": "as §1"}, "Canis familiaris [4]": {"species": "Canis familiaris", "assay": "In vitro electrophysiological evaluation in canine cardiac Purkinje fibres reported as maximum percent change Vmax concentration range of 0.1-10 uM; Minimal (<IO%increase or a decrease in CT)", "type": "functional", "conditions": "Canis lupus familiaris; Purkinje fiber", "how_it_was_run": "(§2)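 Canine cardiac Purkinje fibres, intracellular microelectrode recording, paced at a basic cycle length of 1 s. APD95 and Vmax read simultaneously. Compound: 10 mM stock in deionized water, diluted into Tyrode's solution, tested over the stated concentration range. Each fibre used once as its own control. Result is % change from control, given at 10 µM or as the maximum with its concentration. M = <10% decrease or an increase in Vmax.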"}, "Canis familiaris [5]": {"system": "Canis familiaris", "assay": "Effective dose administered intravenously to elicit Antiarrhythmic efficacy in anesthetized dogs was reported. Value in parenthesis indicates no. of animals effective at that dose.", "type": "functional, Canis lupus familiaris, Heart", "how_it_was_run": "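Dogs are anesthetized and the chest reopened. Stimulating and recording electrodes go on the myocardium. Reproducible PES-induced sustained VT or VF is confirmed first; SVT is ended by burst pacing and VF by DC countershock. Compound is given iv in 0.9% saline and inducibility retested. A dose counts as effective when SVT/VF cannot be reinduced in two of three animals.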"}, "Canis familiaris [6]": {"system": "Canis familiaris", "assay": "Mean arterial blood pressure was determined by intraduodenal administration of two dosages of 10 mg/kg of compound in anesthetized dogs. Value was reported for experiment 2", "type": "functional, Canis lupus familiaris", "how_it_was_run": "(§3)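 Anesthetized dogs received two intraduodenal doses, the second cumulative (low dose/high dose). Left ventricular FRP and CT were measured 15, 30 and 45 min after dosing. Heart rate and mean blood pressure were taken during nonpacing intervals. Values are percent change from control. The vehicle was 5% dextrose in water/tragacanth. Activity was defined as ≥12% prolongation of FRP or CT.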"}, "Canis familiaris [7]": {"system": "Canis familiaris", "assay": "Left ventricular refractory period was determined by intraduodenal administration of two dosages of 10 mg/kg of (high dose) compound in anesthetized dogs. Value was reported for experiment 1", "type": "functional, Canis lupus familiaris, Cardiac ventricle", "how_it_was_run": "as §3"}, "Canis familiaris [8]": {"species": "Canis familiaris", "assay": "In vitro electrophysiological activity in canine cardiac Purkinje fibres given as maximum % change for action potential duration at 0.1-10 uM concentration", "type": "functional, Canis lupus familiaris, Purkinje fiber", "how_it_was_run": "(§4)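 Canine cardiac Purkinje fibres, intracellular recording at 1 s basic cycle length, over cumulative concentration ranges. Compound 10 mM stock in deionized water diluted into Tyrode's. Each fibre used once as its own control. Value is the maximum % change from control in APD at 95% repolarization, with the concentration where it occurred; both values given if a biphasic response (>20% reversal) occurred.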"}, "Canis familiaris [9]": {"system": "Canis familiaris", "assay": "Heart rate was determined by intraduodenal administration of two dosages of 3 mg/kg of (low dose) compound in anesthetized dogs. Value was reported for experiment 1", "type": "functional, Canis lupus familiaris", "how_it_was_run": "as §1"}, "Canis familiaris [10]": {"species": "Canis familiaris", "assay": "In vitro electrophysiological evaluation in canine cardiac Purkinje fibres reported as percent change Vmax concentration range of 0.1-30 uM; Minimal (<IO%increase or a decrease in CT)", "type": "functional", "conditions": "Canis lupus familiaris; Purkinje fiber", "how_it_was_run": "as §2"}, "Canis familiaris [11]": {"system": "Canis familiaris", "assay": "Left ventricular refractory period was determined by intraduodenal administration of two dosages of 3 mg/kg of (low dose) compound in anesthetized dogs. Value was reported for experiment 1", "type": "functional, Canis lupus familiaris, Cardiac ventricle", "how_it_was_run": "as §3"}, "Canis familiaris [12]": {"system": "Canis familiaris", "assay": "Heart rate was determined by intraduodenal administration of two dosages of 10 mg/kg of (high dose) compound in anesthetized dogs. Value was reported for experiment 1", "type": "functional, Canis lupus familiaris", "how_it_was_run": "as §1"}, "Canis familiaris [13]": {"species": "Canis familiaris", "assay": "In vitro electrophysiological evaluation in canine cardiac ventricular muscle reported as % change for the functional refractory period (FRP) concentration range of 0.1-30 uM", "design": "species or system Canis lupus familiaris, Muscle tissue", "how_it_was_run": "(§5)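 Canine right ventricle and papillary muscle strips in oxygenated Tyrode's solution, fitted with stimulating and recording electrodes. The extra-stimulus conduction-interval method was adapted for in vitro use. FRP and CT were read from a conduction-interval curve before and after various compound concentrations, and expressed as percent change from control. Compounds were taken from 10 mM deionized-water stock into Tyrode's. Each strip was used once as its own control.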"}, "Canis familiaris [14]": {"system": "Canis familiaris", "assay": "Heart rate was determined by intraduodenal administration of two dosages of 10 mg/kg of compound in anesthetized dogs. Value was reported for experiment 2", "type": "functional, Canis lupus familiaris", "how_it_was_run": "as §1"}, "Canis familiaris [15]": {"system": "Canis familiaris", "assay": "Mean arterial blood pressure was determined by intraduodenal administration of two dosages of 10 mg/kg of (high dose) compound in anesthetized dogs. Value was reported for experiment 1", "type": "functional, Canis lupus familiaris", "how_it_was_run": "as §3"}, "Canis familiaris [16]": {"system": "Canis familiaris", "assay": "Conduction time was determined by intraduodenal administration of two dosages of 10 mg/kg of compound in anesthetized dogs. Value was reported for experiment 2", "type": "functional, Canis lupus familiaris", "how_it_was_run": "as §1"}, "Canis familiaris [17]": {"species": "Canis familiaris", "assay": "In vitro electrophysiological activity in canine cardiac Purkinje fibres given as maximum % change for action potential duration at 0.1-30 uM concentration", "type": "functional, Canis lupus familiaris, Purkinje fiber", "how_it_was_run": "as §4"}, "Canis familiaris [18]": {"species": "Canis familiaris", "assay": "In vitro electrophysiological evaluation in canine cardiac ventricular muscle reported as maximum % change for functional refractory period (FRP) at 0.1-30 uM concentration range", "design": "species or system Canis lupus familiaris, Muscle tissue", "how_it_was_run": "as §5"}, "Canis familiaris [19]": {"system": "Canis familiaris", "assay": "Left ventricular refractory period was determined by intraduodenal administration of two dosages of 10 mg/kg of compound in anesthetized dogs. Value was reported for experiment 2", "type": "functional, Canis lupus familiaris, Cardiac ventricle"}, "Canis familiaris [20]": {"species": "Canis familiaris", "assay": "In vitro electrophysiological evaluation in canine cardiac ventricular muscle reported as maximum % change for conduction time(CT) at 0.1-30 uM concentration range; Minimal (<IO%increase or a decrease in CT)", "type": "functional, Canis lupus familiaris, Muscle tissue", "how_it_was_run": "as §5"}, "Canis familiaris [21]": {"species": "Canis familiaris", "assay": "In vitro electrophysiological evaluation in canine cardiac Purkinje fibres reported as maximum percent change Vmax concentration range of 0.1-30 uM; Minimal (<IO%increase or a decrease in CT)", "type": "functional", "conditions": "Canis lupus familiaris; Purkinje fiber", "how_it_was_run": "as §2"}, "Canis familiaris [22]": {"species": "Canis familiaris", "assay": "In vitro electrophysiological evaluation in canine cardiac Purkinje fibres reported as % change for action potential duration at 0.1-10 uM concentration range", "type": "functional, Canis lupus familiaris, Purkinje fiber", "how_it_was_run": "as §2"}, "Canis familiaris [23]": {"species": "Canis familiaris", "assay": "In vitro electrophysiological evaluation in canine cardiac Purkinje fibres reported as % change for action potential duration at 0.1-30 uM concentration range", "type": "functional, Canis lupus familiaris, Purkinje fiber", "how_it_was_run": "as §2"}, "Canis familiaris [24]": {"species": "Canis familiaris", "assay": "In vitro electrophysiological evaluation in canine cardiac Purkinje fibres reported as percent change Vmax concentration range of 0.1-10 uM; Minimal (<IO%increase or a decrease in CT)", "type": "functional", "conditions": "Canis lupus familiaris; Purkinje fiber", "how_it_was_run": "as §2"}, "Canis familiaris [25]": {"system": "Canis familiaris", "assay": "Mean arterial blood pressure was determined by intraduodenal administration of two dosages of 3 mg/kg of (low dose) compound in anesthetized dogs. Value was reported for experiment 1", "type": "functional, Canis lupus familiaris", "how_it_was_run": "as §3"}}}
{"smiles": "CCCCCCC[N+]12CCC(CC1)/C(=C/Cc1ccc(Cl)cc1)C2.[Br-]", "values": [{"measurement": "CT", "setting": "Canis familiaris [1]", "value": -5, "unit": "%"}, {"measurement": "CT", "setting": "Canis familiaris [2]", "value": "<10", "unit": "%"}, {"measurement": "CT", "setting": "Canis familiaris [3]", "value": 0, "unit": "%"}, {"measurement": "Vmax", "setting": "Canis familiaris [4]", "value": "< 10", "unit": "%"}, {"measurement": "Effective dose", "setting": "Canis familiaris [5]", "value": 0.3, "unit": "mg/kg"}, {"measurement": "Mean blood pressure", "setting": "Canis familiaris [6]", "value": 42, "unit": "%"}, {"measurement": "LV FRP", "setting": "Canis familiaris [7]", "value": 15, "unit": "%"}, {"measurement": "APD95", "setting": "Canis familiaris [8]", "value": 50, "unit": "%"}, {"measurement": "HR", "setting": "Canis familiaris [9]", "value": 5, "unit": "%"}, {"measurement": "Vmax", "setting": "Canis familiaris [10]", "value": "< 10", "unit": "%"}, {"measurement": "LV FRP", "setting": "Canis familiaris [11]", "value": 2, "unit": "%"}, {"measurement": "HR", "setting": "Canis familiaris [12]", "value": -9, "unit": "%"}, {"measurement": "FRP", "setting": "Canis familiaris [13]", "value": 21, "unit": "%"}, {"measurement": "HR", "setting": "Canis familiaris [14]", "value": -13, "unit": "%"}, {"measurement": "Mean blood pressure", "setting": "Canis familiaris [15]", "value": 15, "unit": "%"}, {"measurement": "CT", "setting": "Canis familiaris [16]", "value": 5, "unit": "%"}, {"measurement": "APD95", "setting": "Canis familiaris [17]", "value": 64, "unit": "%"}, {"measurement": "FRP", "setting": "Canis familiaris [18]", "value": 30, "unit": "%"}, {"measurement": "LV FRP", "setting": "Canis familiaris [19]", "value": 16, "unit": "%"}, {"measurement": "CT", "setting": "Canis familiaris [20]", "value": "<10", "unit": "%"}, {"measurement": "Vmax", "setting": "Canis familiaris [21]", "value": "< 10", "unit": "%"}, {"measurement": "APD95", "setting": "Canis familiaris [22]", "value": 40, "unit": "%"}, {"measurement": "APD95", "setting": "Canis familiaris [23]", "value": 64, "unit": "%"}, {"measurement": "Vmax", "setting": "Canis familiaris [24]", "value": "< 10", "unit": "%"}, {"measurement": "Mean blood pressure", "setting": "Canis familiaris [25]", "value": 5, "unit": "%"}]}
